The sample as a whole holds a higher share of hits than the screen did.
bCat KO growth: beta-catenin-lacking colon tumor cell growth suppression | 1.5% of 140,000 active | viability, % at 10 µM | HCT116 beta-catenin knockout viability, CellTiter-Glo, 60 h; active compounds read low;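 active = viability at or under a set limit, the compound median less 4 SD, cut at about 6% in these data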;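 also: 0% = Hyamine 1622 control at 20 µM and 100% = untreated cell control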
HUVEC inhibit: inhibitors of human endothelial cell proliferation; HUVEC proliferation, CellTiter-Glo luminescence, 72 h; active compounds read low; viability, % at 10 µM (by protocol); 1.1% of 86,000 active; AID 648;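 active = viability at or below 30%; inactive = viability above 30%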;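 also: 100% = median luminescence of DMSO-only cell control wells on each plate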
H69AR inhibit: blocks growth of human H69AR lung tumor cells; H69AR lung tumor viability, ATP luminescence, 72 h; active compounds read low; viability, % at 10 µM; 6% of 85,000 active; AID 598;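 active = viability at or below 40%; inactive = viability above 40%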;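 also: multidrug resistant small cell line overexpressing MRP-1 efflux transporter; 100% = mean luminescence of untreated control wells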
Lung fibro prol: blocks proliferation of human lung fibroblasts; LL 47 human lung fibroblast viability, ATP luminescence; active compounds read low; viability, % at 10 µM; 1.1% of 85,000 active; AID 719;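 active = viability at or below 50% in the single dose screen; inactive = viability above 50%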;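 also: compound exposure lasted 72 h before the ATP readout; 100% = median luminescence of untreated cell-only wells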
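Material: human lung fibroblast line LL 47, low passage; Evaluation: viability percentage against median untreated-cell control; Buffer or medium: 15% FBS in IMEM; Incubation: 72 h compound exposure at 37 °C after overnight plating; Dosing: 0.1% DMSO in all compound wells; Measured by: CellTiter-Glo luminescence.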
HCT116 PTEN-null: suppresses growth of cells with PTEN deletion; HCT116 PTEN-null viability, CellTiter-Glo, 60 h; active compounds read low; viability, % at 10 µM; 1.2% of 140,000 active; AID 827;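 active = viability at or below a set limit, 4 SD under the median of all tested compounds, cut at about 3.7% in these data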;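 also: PTEN knockout HCT116 line with beta catenin targeted HCT116 as companion control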
* hit, by the source's call; x = no result shown.

SMILES	bCat KO growth	HUVEC inhibit	H69AR inhibit	Lung fibro prol	HCT116 PTEN-null
Cc1ccsc1/C=N/NC(=O)Cn1cnc2ccccc21	93	x	x	x	98
CN(C)/N=C/C=C1\CC/C(=C\c2ccc(Br)cc2)C1=O	85	82	24*	96	87
NNc1nc(-c2ccccc2)cc(-c2ccccc2O)n1	33	x	x	x	38
Cn1cc(CNC(=O)/C=C/c2ccc(Cl)cc2)cn1	87	x	x	x	80
COc1ccc2cnn(CCOc3cc(C)ccc3C(C)C)c(=O)c2c1OC	64	x	x	x	59
COc1ccc(NC2=Nc3cccc4cccc2c34)cc1	98	x	x	x	77
CN1CCN(c2nc(-c3ccccc3)nc3c2oc2ccccc23)CC1	x	24*	87	84	x
C#CCOCCOCCOCCNc1nc(N2CCN(C(=O)Cn3cc(CC(C)O)nn3)CC2)nc(N2CCN(C(=O)[C@H](C)n3cc(CCCN=C(N)N)nn3)CC2)n1 (some centres undefined)	102	x	x	x	99
COc1coc(C(O)C[N+](=O)[O-])cc1=O (centres undefined)	92	x	x	x	106
CCC1CSC(Nc2ccc(C(=O)/C=C/c3ccc(OC)c(OC)c3)cc2)=N1 (centres undefined)	3.0*	x	x	x	3.4*
CCOC(=O)c1c(C)[nH]c(C(=O)OCC(=O)Nc2cc(C)c(Cl)cc2OC)c1C	1.6*	x	x	x	1.5*
Cc1cccc(C)c1NS(=O)(=O)c1ccc2c(c1)C(=O)c1ccccc1C2=O	83	x	x	x	87
O=C(NCCc1cccc(Cl)c1)c1ccc(Cl)c([N+](=O)[O-])c1	85	x	x	x	67
COc1ccccc1NC(=O)N1CCC(c2nc3cc(C)c(C)cc3[nH]2)CC1	16	37	27*	48*	14
CC(C)(CO)NCC(=O)Nc1cc(C(F)(F)F)cc(NC(=O)CNC(C)(C)CO)c1Cl	89	x	x	x	86
CC(=O)Nc1ccc(NC(=O)CSc2nnc(-c3ccco3)n2Cc2ccco2)cc1	70	92	11*	94	86
O=C(Nc1ccc(Cl)cn1)c1ccc(-c2cc(Cl)ccc2Cl)o1	3.1*	x	x	x	7
Cc1ccc(S(=O)(=O)CCC(=O)OCc2ccc(Cl)cc2)cc1	95	x	x	x	103
CN(CC(O)CON=C1c2ccccc2-c2ccccc21)S(=O)(=O)c1ccc(Br)cc1 (centres undefined)	79	x	x	x	63
CC/C(=N\O)c1c(O)c2c(n(-c3ccccc3)c1=O)CCCC2	95	x	x	x	95
COc1ccc(C(=O)Nc2cccc(-c3nnc(-c4ccco4)o3)c2)cc1	54	47	24*	62	41
[O-][N+]1=c2ccc(Nc3ccccc3)cc2=NC12CCCCC2	1.6*	4.6*	1.2*	13*	1.1*
COc1cc(/C=C/C(=O)CC(=O)/C=C/c2ccc(O)c(OC)c2)ccc1O	7	22*	4.3*	21*	5
Fc1ccc(-c2csc3ncnc(N4CCc5ccccc5C4)c23)cc1	51	x	x	x	52
CCOC(=O)c1c(C)oc2c1c1c(c3ccccc32)OCN(Cc2cccnc2)C1	60	76	12*	85	67
SMILES	bCat KO growth	HUVEC inhibit	H69AR inhibit	Lung fibro prol	HCT116 PTEN-null
Cc1ccc(Sc2ncnc3onc(C)c23)cc1	83	80	78	91	79
Oc1ccc(Br)cc1-c1cc(-c2ccccc2F)[nH]n1	39	82	56	80	39
Cc1cc(S(=O)(=O)N2CCN=C2c2ccccc2)c(Cl)cc1Cl	90	x	x	x	76
Cc1cc(C)nc(-n2nc(C)cc2NC(=O)CNCc2ccccc2)n1	91	89	48	95	90
O=C1CCCN1c1ccc(S(=O)(=O)NCCOc2ccccc2)cc1	65	114	102	103	81
CCc1ccc2oc(-c3cc(N)ccc3O)nc2c1	61	82	32*	68	34
COC(=O)c1ccccc1NC(=O)c1ccc(-c2cccc(Cl)c2)o1	24	52	12*	86	22
CCN1C(=O)C(O)(C2COC(C)(C)CC2=O)c2ccccc21 (centres undefined)	54	89	59	97	59
Cc1ccc2nc(NCCO)nc(-c3ccccc3)c2c1	47	69	25*	76	41
O=C1C(Cl)=C(N2CCN(c3ccccc3[N+](=O)[O-])CC2)C(=O)c2ccccc21	0.9*	x	x	x	1.2*
Cc1ccc(-c2nnn(CC(=O)N(Cc3cccs3)C(C(=O)NC3CCCC3)c3ccncc3)n2)cc1 (centres undefined)	74	76	29*	64	68
COCCCN1C(=O)c2[nH]nc(-c3ccccc3O)c2C1c1cccc(Cl)c1 (centres undefined)	20	80	2.9*	65	25
O=C(NCCc1ccncc1)Nc1cccc(Cl)c1	101	81	106	101	104
CCOC(=O)c1ccc(NC(=O)c2c(C)[nH]c(C(=O)OCC)c2C)cc1	81	96	75	49*	99
CC1(C)C2CCC1(C)C1(C2)NC(=O)c2ccccc2O1 (centres undefined)	82	x	x	x	91
CCOc1cnn(-c2cc(Oc3ccc(C)cc3)ncn2)c(=O)c1Cl	88	x	x	x	90
Cc1cc(C)c2nc(-c3ccccn3)cc(C(=O)Nc3cc(C)on3)c2c1	54	50	34*	81	48
O=C(CSc1nnc(-c2ccncc2)n1-c1ccccc1)N1CCN(c2ccc(Cl)cc2)CC1	67	95	78	95	73
Cc1ccccc1C(=O)OCCCN=C1NS(=O)(=O)c2ccccc21	82	93	83	99	81
CCCC(=O)Nc1cccc(NC(=O)c2cccc([N+](=O)[O-])c2C)c1	98	x	x	x	97
COc1ccc2nc(Sc3c([N+](=O)[O-])nc(C)n3Cc3ccccc3)[nH]c2c1	4.6*	x	x	x	1.7*
NC(=O)NCc1ccc(Cl)cc1	98	x	x	x	94
O=C1c2ccccc2-c2onc3c(Oc4ccccc4)cc(O)c1c23	68	63	25*	89	77
Cc1cc(Oc2nc3c(C)cccn3c(=O)c2/C=C(\C#N)S(=O)(=O)c2ccc(Cl)cc2)ccc1Cl	3.9*	x	x	x	1.4*
Cc1ccccc1OCc1nc(-c2ccc(NC(=O)c3ccc4c(c3)OCO4)cc2)no1	61	31	16*	30*	46
O=C(/C=C/c1ccc(Cl)cc1)NCCN1CCOCC1	102	x	x	x	92
COC(=O)c1ccc2c(=O)n(CCCCCC(=O)O)c(=S)[nH]c2c1	89	x	x	x	93
O=[N+]([O-])c1ccc2nc(-c3ccc(Cl)cc3)[nH]c2c1	8	x	x	x	2.7*
CCCc1nnc2n1N=C(c1ccc(OC)c(OC)c1)CS2	87	84	79	73	81
O=S(=O)(Nc1cccc2cccnc12)c1ccc(S(=O)(=O)N2CCCC2)cc1	9	54	6.0*	57	3.8*
